Experimental findings from ChEMBL document CHEMBL1134437, “Synthesis and biological evaluation of novel pyrazoles and indazoles as activators of the nitric oxide receptor, soluble guanylate cyclase” (J Med Chem, 2001) are described below.

The species named for data set [1] is Homo sapiens. The data set is described as follows: Percent inhibition of collagen-induced platelet aggregation at 100 uM concentration. Type of data set: functional.
Data set [2] in a line: (§1) Bovine sGC stimulation measured as relative enzyme activity (percentage of DEA/NO response for the compound to compound 3). Type of data set: functional. The method, boiled down: (§2)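 Baculovirus-expressed bovine sGC from Sf21 cells, partially purified on Mono-Q. Compound at 1 µM single concentration in Tris buffer pH 7.4 with 5 mM MgCl2, IBMX and GTP; sGC submaximally stimulated with 300 nM DEA/NO, 10 min at room temperature. cGMP by competitive enzyme immunoassay, duplicate, at least n = 2; expressed as % of DEA/NO response, then ratio to benzydamine.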

The species entered for data set [3] is Homo sapiens. The data set is described as follows: Concentration required to inhibit collagen-induced platelet aggregation by 50%. Type of data set: functional. The method, boiled down: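 Washed human platelets, prepared from citrated blood with PGI2 and normalized to 250 000 cells/µL in calcium-free Tyrode's buffer pH 7.4. Compound (DMSO ≤0.1% final) added 1 min before an EC50 dose of collagen. Light-transmittance aggregometry at 37 °C, response read 3 min after collagen and normalized to collagen control. IC50 from dose-response curves, mean ± SEM, at least 2 experiments.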

A short description of data set [4]: Activation of bovine sGC Enzyme (soluble Guanylate Cyclase) in Sf21 cells infected with baculo virus in the presence of 30 nM of PAPA/NO. Type of data set: cell-based. The method, boiled down:
(§3)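 Bovine sGC expressed in Sf21 cells (baculovirus, 2.5 µg/mL hemin, 27 °C, 48 h), partially purified by Mono-Q anion exchange. Reaction in Tris buffer pH 7.4 with 5 mM MgCl2, 120 µg/mL enzyme, IBMX and GTP, stimulated by 30 nM PAPA/NO, room temperature, 10 min. cGMP read by competitive enzyme immunoassay. EC50 from nonlinear regression, mean ± SEM of at least 3 independent experiments.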

Data set [5] in a line: Activation of sGC Enzyme (soluble Guanylate Cyclase) in Sf21 cells infected with baculo virus in the presence of 30 nM of PAPA/NO. Type of data set: functional, cell-based. The essentials: as §3
Data set [6] can be described thus: Cmax was determined after oral dosing of 5 mg/kg in rat. Type of data set: ADME, organism-based. On the set-up: dose 5 mg/kg, route oral. The settings on record: in vivo. The essentials: (§4)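 Male Sprague-Dawley rats given 5 mg/kg in PBS orally (iv arm also run). Blood taken predose and at 0.5, 1, 2, 3, 4, 6, 10 and 24 h after oral dosing. Serum extracted into diethyl ether and analysed by reversed-phase C18 HPLC.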

The subject of data set [7] is Rattus norvegicus. The data set is described as follows: Area under curve (AUC) was determined after oral dosing of 5 mg/kg in rat. Type of data set: ADME, organism-based. On the set-up: dose 5 mg/kg, route oral. The conditions noted are these: in vivo. The essentials: as §4
A short description of data set [8]: Bioavailability in rat after (dose 5 mg/kg p.o.). Type of data set: ADME, organism-based. The settings on record: in vivo, po. The method, boiled down:
as §4

Data set [9] is filed under the species Homo sapiens. In words: Percent inhibition of collagen-induced platelet aggregation at 50 uM concentration. Type of data set: functional.
Data set [10] can be described thus: as §1. The essentials:
as §2

Data set [11] is described as follows: (§5) Compound was evaluated for pharmacokinetic parameter was determined after oral dosing of 2 mg/kg in rat. Type of data set: ADME, organism-based. On the set-up: dose 2 mg/kg, route oral. The conditions noted are these: in vivo. The method, boiled down:
(§6)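 Male Sprague-Dawley rats, cassette-dosed at 2 mg/kg in PBS orally (iv arm also run). Serum extracted into diethyl ether and analysed by reversed-phase C18 HPLC.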

Data set [12] concerns Rattus norvegicus. The data set is described as §5. The settings on record: in vivo. Set-up: dose 2 mg/kg, route oral. Type of data set: ADME, organism-based. The method, boiled down: as §6
Data set [13] can be described thus: Bioavailability in rat after (dose 2 mg/kg p.o.). The settings on record: in vivo, po. Type of data set: ADME, organism-based. The method, boiled down: as §6
Data set [14] is filed under the species Homo sapiens. The data set is described as follows: Percent inhibition of collagen-induced platelet aggregation by 50% at a concentration of 100 uM. Type of data set: functional.

Molecules are shown by their SMILES.

As for `CN(C)CCCOc1cc(C(=O)N(C)C)n(Cc2ccccc2)n1`, the inhibition at 100 µM in [1] came out at 4%. In data set [2], this compound returned an REA of 0.93. For the compound `CN(C)CCCOc1cc(Cc2ccccc2)n[nH]1`, the IC50 in data set [3] was 49.2 µM. The EC50 in [4] stood at 0.165 µM. The compound also showed an REA in data set [2] of 1.54. With `Nc1cc(COc2cc(-c3ccccc3)[nH]n2)ccn1`, in data set [2], the REA came to 0.53. Take `CN(C)CCCOc1cc(-c2ccncc2)[nH]n1`: 100 µM produced 0% inhibition in data set [1]. For the same compound, the REA in data set [2] was 1.15.

Regarding `CN(C)CCCCc1cc(-c2ccccc2)[nH]n1`, the REA in [2] amounted to 0.68. The same measure, in the same setting: under `CN(C)CCOc1nn(Cc2ccccc2)c2ccccc12` stands 0.33. In data set [1], `CN(C)CCCOc1cc(C(F)(F)F)[nH]n1` registered an inhibition at 100 µM of 8%. In addition, the REA in [2] came to 1.13. The matching figures for `CN(C)CCCOc1cc(C(=O)NCc2ccccc2)n(Cc2ccccc2)n1`: 25% and 1.22. Regarding `CCN(CC)CCCOc1cc(-c2ccccc2)[nH]n1`, the REA in data set [2] was determined as 0.42. `CN(C)CCCOc1cc(-c2ccoc2)[nH]n1` registered a half-inhibitory concentration (IC50) in data set [3] of 99 µM. The compound further yielded an REA in data set [2] of 1.31. `CC(C)n1nc(OCCCN(C)C)c2ccccc21`: the REA in [2] worked out at 0.66. In the case of `OCc1ccc(-c2nn(Cc3ccccc3)c3ccccc23)o1`, the EC50 in data set [5] was found to be 4.11 µM.

In turn, `CN(C)CCCCCOc1nn(Cc2ccccc2)c2ccccc12` came in with an REA in data set [2] of 0.56. `CN(C)CCCOc1cc(-c2ccccc2)[nH]n1` had an inhibition at 100 µM in data set [1] of 19%. Further, the 50% effective concentration (EC50) in data set [4] stood at 0.72 µM. Moreover, the REA in [2] is 1.49.

`CN(C)CCCOc1ccn(Cc2ccccc2)n1` registered an REA in data set [2] of 0.73.

On to `CN(C)CCCOc1cc(C(=O)N2CCOCC2)n(Cc2ccccc2)n1`, for which testing at 100 µM in data set [1] gave an inhibition of 90%. In data set [2], the REA worked out at 0.84. In turn, `CN(C)CCCOc1cc(C(=O)O)n(Cc2ccccc2)n1` came in with an REA in data set [2] of 1.01.

As to `CC(COc1nn(Cc2ccccc2)c2ccccc12)CN(C)C` (centres undefined), the IC50 in data set [3] was found to be 4.18 µM. In addition, the REA in data set [2] came out at 0.62. Take `CN(C)CCCOc1cc(-c2ccccc2)nn1Cc1ccccc1`: the REA in data set [2] came out at 0.72. Consider `Nc1ncccc1COc1cc(-c2ccccc2)[nH]n1`, for which, in data set [2], the REA was 0.69. For `COc1cc(-c2cc(OCCCN(C)C)[nH]n2)cc(OC)c1OC`, in data set [3], the IC50 was determined as 41.1 µM. In data set [2], this compound had an REA of 1.1. On to `CNC(=O)c1cc(OCCCN(C)C)nn1Cc1ccccc1`, for which, in data set [2], the REA is 0.95. Still for that read-out and setting: under `CN1CCCC(COc2cc(-c3ccccc3)[nH]n2)C1` (centres undefined) stands 0.61. In the case of `CN(C)CCCOc1cc(-c2ccccc2)n(-c2ccccc2)n1`, the peak level in [6] (Cmax) was 1.4 ng/mL. The compound also gave an exposure (AUC) in data set [7] of 3.3 ng·h/mL. In addition, the bioavailability in data set [8] was under 2%. In [3], this compound showed an IC50 of 2.84 µM. The concentration for a half-maximal effect (EC50) in [4] was 0.58 µM. In data set [2], this compound gave an REA of 1.28. Compound `CN(C)CCCOc1nn(C(=O)c2ccccc2)c2ccccc12` had an IC50 in data set [3] of 8.57 µM. In data set [2], the REA was 1.04.

`CN(C)CCCOc1[nH]nc2ccccc12` yielded an inhibition at 50 µM in [9] of 50%. In addition, the REA in data set [10] is 1.93. As for `CN(C)CCCOc1cc(-c2ccccc2)n(Cc2ccccc2)n1`, in data set [11], the highest level (Cmax) was 3.1 ng/mL. Moreover, the exposure (AUC) in data set [12] was 15.5 ng·h/mL. Moreover, the bioavailability in data set [13] worked out at 2%. The compound further registered a half-maximal inhibitory concentration (IC50) in data set [3] of 2.37 µM. The EC50 in data set [4] amounted to 0.44 µM. In data set [2], the REA was determined as 1.08.

On to `CC(=O)n1nc(OCCCN(C)C)c2ccccc21`, for which the REA in data set [2] was found to be 0.82. In turn, `CN(C)CCCOc1nn(Cc2ccccc2)c2ccccc12` [BENZYDAMINE] had a half-inhibitory concentration (IC50) in data set [3] of 6.67 µM. For the same compound, the 50% effective concentration (EC50) in [4] was 1.02 µM. The compound also yielded an REA in data set [2] of 1.

In [3], `CN(C)CCCCOc1nn(Cc2ccccc2)c2ccccc12` gave a concentration for half-maximal inhibition (IC50) of 7.62 µM. Further, the REA in [2] came to 0.79.

In turn, `CN(C)CCCOc1nn(CCCN(C)C)c2ccccc12` displayed an REA in data set [2] of 0.79.

Consider `CN(C)CCCOc1ccn(-c2ccccc2)n1`, for which the inhibition at 100 µM in data set [14] turned out to be 3%. The compound also registered an REA in data set [2] of 0.71.

On to `CN(C)CCCOc1nn(CCc2ccccc2)c2ccccc12`, for which, in data set [2], the REA turned out to be 0.84. On the same count and under the same terms, under `CN(C)CCCOc1nn(C(=O)N(C)C)c2ccccc12` stands 0.78. As to `CN(C)CCCOc1nn(-c2ccccc2)c2ccccc12`, the peak level in data set [11] (Cmax) was 3.2 ng/mL. In data set [12], this compound showed an AUC of 7.9 ng·h/mL. The compound further displayed a bioavailability in data set [13] of 2%. The half-maximal inhibitory concentration (IC50) in [3] turned out to be 2.46 µM. In addition, the REA in data set [2] was 1.16.

Turning to `CN(C)CCCOc1[nH]ncc1-c1ccccc1`, the half-inhibitory concentration (IC50) in data set [3] worked out at 12 µM. Further, in data set [2], the REA is 1.17. On to `CN(C)CCCOc1nn(S(C)(=O)=O)c2ccccc12`, for which, in [3], half-maximal inhibition (IC50) required 21.6 µM. The same compound registered an REA in [2] of 1.07.

In the case of `COc1ccc(NC(=O)c2cc(OCCCN(C)C)nn2Cc2ccccc2)cc1`, in [7], the AUC turned out to be 61.1 ng·h/mL. Moreover, in [4], the EC50 amounted to 5.49 µM. The REA in [2] was 1.1. With `CCCN(CCC)C(=O)c1cc(OCCCN(C)C)nn1Cc1ccccc1`, testing at 100 µM in [1] gave an inhibition of 35%. In data set [2], this compound came in with an REA of 1.22.

For `CN(C)CCCNc1cc(-c2ccccc2)[nH]n1`, the REA in data set [2] was found to be 0.66.

Compound `c1ccc(-c2cc(OCCCN3CCCC3)n[nH]2)cc1` showed an REA in data set [2] of 0.85.

In data set [2], `NCCCOc1nn(Cc2ccccc2)c2ccccc12` returned an REA of 0.48.
